Assay results taken from article PMC2736347 (The Journal of organic chemistry, 2009).
≈ marks a conversion by molar mass, not a printed value. Entries after “also recorded” stand apart in the source; their conditions may differ. Read-outs that look alike come from different tables or passages of the source.

Experiments:
SIRT2 [1] = biological target: T1, SIRT2 (Homo sapiens, UniProt Q8IXJ6); assay: Initial SIRT2 inhibitory assay; type: biochemical
T1 sequence (Q8IXJ6 1-389): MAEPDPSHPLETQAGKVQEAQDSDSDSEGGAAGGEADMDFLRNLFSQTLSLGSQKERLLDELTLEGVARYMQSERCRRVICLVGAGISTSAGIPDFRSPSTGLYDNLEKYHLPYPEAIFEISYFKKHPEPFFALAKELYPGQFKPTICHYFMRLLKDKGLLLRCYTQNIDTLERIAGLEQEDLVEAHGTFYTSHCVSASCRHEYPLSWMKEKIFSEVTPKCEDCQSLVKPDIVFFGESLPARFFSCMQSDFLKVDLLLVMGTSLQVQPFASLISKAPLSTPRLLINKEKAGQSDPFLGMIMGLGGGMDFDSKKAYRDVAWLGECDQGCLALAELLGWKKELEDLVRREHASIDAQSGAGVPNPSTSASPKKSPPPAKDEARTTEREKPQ
How it was run: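 Reactions contained 50 µM fluor de Lys substrate, 270 nM SIRT2 and 1 mM NAD, with or without test compound, in Buffer A (25 mM Tris-HCl pH 8.0, 137 mM NaCl, 2.7 mM KCl, 1 mM MgCl2). Blanks lacked NAD. After 2 h at 37°, reactions were stopped with 2.7 mg/mL trypsin in Buffer A and developed for 20 min. Fluorescence was read at ex 360/em 460 nm.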

sodium channels = assay: Sodium channel blocking assay in neuro-2a cells; type: cell-based, mouse
[2] = tested on: NCI-H460 lung tumor cells; assay: Cytotoxicity assay; type: cell-based; conditions: human lung H-460
How it was run: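 NCI-H460 cells were seeded at 6000 cells/well in 96-well plates and dosed 24 h later. The test compound was dissolved in DMSO and diluted into medium without fetal bovine serum, with DMSO below 0.5% final. Viability was read by MTT reduction.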

SIRT2 [3] = biological target: T1, SIRT2; conditions: read-out: IC50 (SIRT2), reported; cited from earlier work
SIRT1 = biological target: T2, SIRT1 (Homo sapiens, UniProt Q96EB6); assay: Secondary SIRT1 inhibitory assay; type: biochemical; conditions: read-out: SIRT1 IC50 ± SE; second assay system
T2 sequence (Q96EB6 1-747): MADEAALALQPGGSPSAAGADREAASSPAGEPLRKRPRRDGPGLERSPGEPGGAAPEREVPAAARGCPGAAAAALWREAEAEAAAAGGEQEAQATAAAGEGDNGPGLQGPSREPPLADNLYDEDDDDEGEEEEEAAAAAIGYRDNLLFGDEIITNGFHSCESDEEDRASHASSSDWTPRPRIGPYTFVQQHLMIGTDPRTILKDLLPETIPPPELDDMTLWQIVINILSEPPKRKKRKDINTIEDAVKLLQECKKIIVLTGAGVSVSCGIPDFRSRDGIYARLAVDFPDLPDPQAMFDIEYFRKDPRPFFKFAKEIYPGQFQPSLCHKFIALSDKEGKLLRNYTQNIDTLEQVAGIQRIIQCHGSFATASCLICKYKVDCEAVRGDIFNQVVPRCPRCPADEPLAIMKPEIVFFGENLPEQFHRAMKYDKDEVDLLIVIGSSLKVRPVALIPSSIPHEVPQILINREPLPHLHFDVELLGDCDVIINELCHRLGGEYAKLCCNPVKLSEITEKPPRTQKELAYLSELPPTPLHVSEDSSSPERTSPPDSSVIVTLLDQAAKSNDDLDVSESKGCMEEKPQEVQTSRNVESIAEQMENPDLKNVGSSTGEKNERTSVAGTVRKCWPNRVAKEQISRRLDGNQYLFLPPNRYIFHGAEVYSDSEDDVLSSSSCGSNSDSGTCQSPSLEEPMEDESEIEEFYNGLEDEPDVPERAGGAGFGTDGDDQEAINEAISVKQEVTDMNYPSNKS

SIRT2 [4] = biological target: T1, SIRT2; assay: Secondary SIRT2 inhibitory assay; type: biochemical; conditions: second assay system; for IC50: read-out: SIRT2 IC50 ± SE
Candida albicans = conditions: 100 µg/disk; cited from earlier work
Artemia salina = conditions: cited from earlier work
Biomphalaria glabrata = conditions: cited from earlier work

## CCCCCCCCCCCC(O)(CO)CCCC(=O)O (stereo not shown) [Compound 2, Tanikolide seco acid]
SIRT2 [1]; highest concentration tested 50 µM
  SIRT2 inhibitory activity: inactive
Sodium channels; highest concentration tested 10 µM
  sodium channel blocking activity: inactive
[2]; at 9.9 µM
  cytotoxicity to H-460 cell line: moderately toxic; also recorded: moderate cytotoxicity

## O=c1oc2ccccc2c2oc3cc(O)c(O)cc3c12 [8,9-dihydroxybenzo-[4,5]furo[3,2-c]chromen-6-one]
SIRT2 [3]
  IC50: 45 µM

## (5R, 5’S)-tanikolide dimer [Compound 4]
SIRT1
  IC50: 28.8 ± 4.3 µM
SIRT2 [4]
  IC50: 2.4 ± 0.2 µM
  fold more potent to the SIRT2 isoform than to SIRT1: approximately 10 fold

## CCCCCCCCCCC[C@]1(CO)CCCC(=O)O1 [Compound 1, Tanikolide]
Candida albicans
  diameter zone inhibition: 13 mm
Artemia salina
  LC50 brine shrimp: 3.6 µg/mL (≈ 12.7 µM)
Biomphalaria glabrata
  LC50 snail: 9.0 µg/mL (≈ 31.6 µM)

## (5S, 5’S)-tanikolide dimer [ent-5]
SIRT1
  IC50: 34.5 ± 3.5 µM
SIRT2 [4]
  IC50: 3.1 ± 0.3 µM
  fold more potent to the SIRT2 isoform than to SIRT1: approximately 10 fold

## (5R, 5’R)-tanikolide dimer [Compound 3]
SIRT2 [1]; read-out: IC50 against SIRT2, initial assay format
  IC50: 0.176 µM
SIRT1
  IC50: 36.4 ± 8.1 µM
SIRT2 [4]; listed as 5
  IC50: 3.3 ± 0.2 µM
SIRT2 [4]
  fold more potent to the SIRT2 isoform than to SIRT1: approximately 10 fold
Sodium channels; at 5.2 µM
  inhibition in sodium channel blocking assay: 54%
[2]; at 10 µM
  cytotoxicity to H-460 cell line: did not have any activity
